Compounds with a hit are over-represented: about 5.9% of the library has one in this group of screens.
Pf Dd2 growth – blocks growth of Plasmodium falciparum Dd2 parasites | P. falciparum Dd2 growth, SYBR Green, 72 h; hits give low values | activity change, % at 10 µM | actives 2.3% (n = 94,000) | AID 1159554; in the data active = activity change below about -80%; inconclusive = no clear call, values can overlap the other calls
T cruzi growth-1 – inhibitors of T. cruzi proliferation | T. cruzi beta-gal in NIH3T3, GalScreen luminescence, 90 h | inhibition, % at 8.34 µM | actives 5.9% (n = 77,000);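 active = mean inhibition above about 93%, with at least 55% of replicates each passing it, limit read from the data, passing the limit was not always enough; inconclusive = only one of those two conditions holds; inactive = neither condition holds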
IDH1 mut inh – blocks human IDH1 R132H reductase activity. inhibition, % at 10 µM. actives 0.18% (n = 70,000). diaphorase/resazurin fluorescence, 60 min. AID 624101. O75874; in the data active = inhibition above about 34%; inconclusive = no clear call, values can overlap the other calls; inactive = below about 11%;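 also: 0% = DMSO and 100% = no enzyme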
GASC1 inh – KDM4C (human) demethylase inhibition; Q9H3R0; GST-KDM4C 2-372, H3K9me3 peptide, LANCE TR-FRET; inhibition, % at 12.5 µM; actives 0.15% (n = 96,000); AID 720574;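 active = mean replicate inhibition above about 25%, with at least 55% of replicates also reaching it, limit read from the data, passing the limit was not always enough; inconclusive = only one of those two conditions met; inactive = neither condition met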
Target sequence (Q9H3R0 2-372 limits assumed): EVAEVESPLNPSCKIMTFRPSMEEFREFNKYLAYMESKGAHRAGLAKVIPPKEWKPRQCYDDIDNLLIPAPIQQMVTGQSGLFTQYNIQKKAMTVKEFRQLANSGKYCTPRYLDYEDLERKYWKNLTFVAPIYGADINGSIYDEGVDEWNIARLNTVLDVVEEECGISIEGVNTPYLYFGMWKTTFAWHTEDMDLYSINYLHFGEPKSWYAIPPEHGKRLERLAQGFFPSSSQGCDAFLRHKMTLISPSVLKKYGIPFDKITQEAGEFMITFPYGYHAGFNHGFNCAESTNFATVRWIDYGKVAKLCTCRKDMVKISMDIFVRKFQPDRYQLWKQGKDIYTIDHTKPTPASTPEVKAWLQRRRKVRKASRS
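System – N-terminal GST-fused human GASC-1 (KDM4C) fragment, residues 2-372 · Input – enzyme final amount 10 nM · Technique – LANCE TR-FRET, Eu antibody, ULight-streptavidin, EDTA, ex 340 nm, em 618/671 nm · Medium – HEPES buffer, pH 7.5, plus ascorbate · Incubation – enzyme reaction 30 min, then detection 60 min, both room temperature · Reagent – H3K9me3 peptide with Fe(II)/2OG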
T cruzi growth-2 – blocks T. cruzi growth in NIH3T3 host cells. T. cruzi beta-gal in NIH3T3, GalScreen luminescence, 90 h. inhibition, % at 8.35 µM. AID 651739. actives 72% (n = 5,600). shares compounds with T cruzi growth-1;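 active = mean replicate inhibition above about 95% and at least 55% of replicates individually reaching it, limit read from the data; inconclusive = only one of the two criteria is met; inactive = neither criterion is met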
T cruzi growth-3 – blocks T. cruzi growth in NIH3T3 host cells; actives 21% (n = 5,600); T. cruzi beta-gal in NIH3T3, GalScreen luminescence, 90 h; AID 651740; inhibition, % at 2.09 µM; shares compounds with T cruzi growth-1;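 active = mean inhibition above about 95%, with at least 55% of replicates also reaching it, limit read from the data; inconclusive = meets just one of the two conditions; inactive = meets neither condition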;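 also: plate controls were neutral control median for no effect and positive control median for full effect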
3T3 cytotox – NIH/3T3 (mouse) viability loss; NIH/3T3 viability, CellTiter-Glo ATP luminescence, 90 h; shares compounds with T cruzi growth-1; cytotoxicity (signal decrease), % at 8.35 µM; actives 14% (n = 5,600); AID 651742;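 active = mean signal decrease across replicates above about 35% based on untreated-well scatter, with enough replicates individually passing, limit read from the data; inconclusive = no rule stated though some were filed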;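 also: 0% = median of neutral control wells and 100% = median of positive control wells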
3T3 cytotox 2 – kills mouse NIH/3T3 fibroblasts; inhibition, % at 24.9 µM; NIH/3T3 viability, CellTiter-Glo ATP luminescence, 90 h; actives 56% (n = 5,600); shares compounds with T cruzi growth-1;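 active = mean loss of cell viability signal at or above a set limit, and enough replicates individually reaching it; inconclusive = meets only the mean limit or only the replicate share; inactive = meets neither condition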;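 also: 0% = median of neutral control wells and 100% = median of positive control wells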
Active calls of the source: *; ? = inconclusive; · = no result given.

SMILES	Pf Dd2 growth	T cruzi growth-1	IDH1 mut inh	GASC1 inh	T cruzi growth-2	T cruzi growth-3	3T3 cytotox	3T3 cytotox 2
CC(C)NC(=O)N(C)C[C@H]1Oc2c(NC(=O)C3CC3)cccc2C(=O)N([C@@H](C)CO)C[C@H]1C	7.4	-10.6	·	-0.2	·	·	·	·
Cc1ccc(S(=O)(=O)Nc2ccc3c(c2)C(=O)N([C@@H](C)CO)C[C@H](C)[C@@H](CN(C)Cc2ccc4c(c2)OCO4)OCCCC[C@H](C)O3)cc1	-53.1	104.5*	-0.5	2.1	102.4*	55.2	25.1	79.7*
Cc1ccc(-c2ccc3c(c2)O[C@H](CN(C)C(=O)NC(C)C)[C@H](C)CN([C@@H](C)CO)S3(=O)=O)cc1	20.4	35.0	-3.8	-2.3	·	·	·	·
COc1ccccc1-c1ccc2c(c1)[C@H]1[C@H](CCN1C(=O)C1CCCCC1)[C@@H](CO)N2	-38.8	-3.2	·	-1.3	·	·	·	·
Cc1cccc(N(CC(=O)NC2CCCCCC2)S(C)(=O)=O)c1C	·	·	-0.1	·	·	·	·	·
C[C@@H]1CN([C@H](C)CO)S(=O)(=O)c2ccc(C#CC(C)(C)O)cc2O[C@@H]1CN(C)C(=O)C1CC1	20.9	-21.4	0.3	-2.1	·	·	·	·
COc1ccc(NC(=O)Nc2ccc3c(c2)C(=O)N([C@H](C)CO)C[C@H](C)[C@H](CN(C)Cc2ccc(C(=O)Nc4ccccc4N)cc2)O3)cc1	-79.5	·	-0.2	-0.1	·	·	·	·
C[C@@H]1CN([C@@H](C)CO)C(=O)c2cc(NC(=O)Nc3ccccc3)ccc2O[C@@H](C)CCCCO[C@H]1CN(C)CC1CCCCC1	-75.0	97.0*	2.3	-0.7	22.8	7.9	-0.7	4.1
C[C@H]1CN([C@@H](C)CO)C(=O)c2cc(/C=C/c3ccccc3)cnc2O[C@H]1CN(C)S(=O)(=O)c1ccccc1	-44.7	94.4	-1.4	-3.5	·	·	·	·
C[C@H]1CCCCO[C@@H](CN(C)C(=O)NC2CCCCC2)[C@@H](C)CN([C@@H](C)CO)C(=O)c2cc(NC(=O)Nc3ccc(F)cc3)ccc2O1	-45.6	108.9*	·	-1.6	115.0*	54.8	13.3	5.4
C[C@@H]1CN([C@@H](C)CO)C(=O)c2cc(-c3ccncc3)cnc2O[C@H]1CN(C)Cc1ccc(Oc2ccccc2)cc1	-61.4	93.6*	0.2	1.7	101.7*	68.8	40.7*	104.4*
COc1ccccc1S(=O)(=O)N(C)C[C@H]1Oc2cc(/C=C/c3ccccc3)ccc2S(=O)(=O)N([C@H](C)CO)C[C@H]1C	-49.6	122.3*	-2.4	-1.0	102.1*	104.3*	43.0*	51.2*
CN(C)CC#Cc1cccc(-c2nc(C(=O)N3CCN(Cc4ccccc4)CC3)cc3c2[C@@H](CCO)N(S(=O)C(C)(C)C)C3)c1 (some centres not stated)	-2.7	·	·	·	·	·	·	·
N#Cc1cccc(-c2ccc(C3[C@@H]4CN(S(=O)(=O)Cc5ccccc5)C[C@H]3N4)cc2)c1 (some centres not stated)	-26.7	·	·	-2.1	·	·	·	·
COc1ccc(CN(C)C[C@@H]2Oc3ccc(NC(=O)Cc4cn(C)c5ccccc45)cc3C(=O)N([C@H](C)CO)C[C@H]2C)cc1	13.1	33.4	-30.9	-0.4	·	·	·	·
CC(C)NC(=O)N(C)C[C@@H]1Oc2cc(C#Cc3ccc(F)cc3)ccc2S(=O)(=O)N([C@@H](C)CO)C[C@@H]1C	-45.2	114.1*	0.3	1.1	106.9*	66.2	21.0	?
O=C(c1ccncc1)N1CCCCN2[C@H](CO)[C@H](c3ccc(-c4ccccc4)cc3)[C@@H]2C1	46.0	119.5*	·	-1.5	82.5	5.6	-9.3	18.2
CS(=O)(=O)N(CC(=O)Nc1ccc(Oc2ccccc2)cc1)c1ccc(F)c(Cl)c1	·	·	-0.1	·	·	·	·	·
COCC(=O)N1CC[C@@H]2[C@H]1c1cc(-c3ccc(C#N)cc3)ccc1N[C@@H]2CO	-63.2	113.7*	·	0.9	99.5*	41.3	5.1	11.1
Cn1c2ccccc2c2nnc(SCC(=O)c3ccc(Cl)cc3)nc21	·	·	-0.2	·	·	·	·	·
CCC(Sc1n[nH]c(N)n1)C(=O)Nc1ccc(C)cc1C (configuration not stated)	·	·	0.7	·	·	·	·	·
Cc1cccc(-c2ccc([C@H]3[C@H]4CN(C(=O)c5cccnc5)CCCCN4[C@H]3CO)cc2)c1	-4.1	109.3*	·	1.6	?	27.3	11.8	26.5*
O=C(CCCCCC(=O)N/N=C/c1ccccn1)NO	·	·	0.2	·	·	·	·	·
COc1ccc(S(=O)(=O)N(C)C[C@H]2OCCCC[C@@H](C)Oc3ccc(NC(=O)Nc4ccccc4)cc3C(=O)N([C@@H](C)CO)C[C@@H]2C)cc1	-64.2	100.4*	·	-1.8	112.4*	1.5	7.8	?
O=C(Nc1ccccc1)N1CCCCN2[C@@H](CO)[C@@H](c3ccc(C#Cc4cccnc4)cc3)[C@@H]2C1	-65.9	105.4*	·	-0.7	109.0*	89.8	17.7	80.6*
C[C@H]1CN([C@@H](C)CO)C(=O)c2cc(NS(=O)(=O)c3cccs3)ccc2O[C@H]1CN(C)Cc1ccc(-c2ccccc2)cc1	8.1	?	0.2	-1.6	85.1	-6.6	7.3	54.7*
N#C[C@@H]1[C@@H](c2ccc(C#Cc3ccccc3F)cc2)[C@@H](CO)N1C(=O)C1CCCCC1	-28.0	102.1*	·	0.5	109.2*	69.7	-9.2	79.5*
COc1ccc(NC(=O)Nc2ccc3c(c2)C(=O)N([C@@H](C)CO)C[C@H](C)[C@@H](CN(C)Cc2ccccc2)OCCCC[C@H](C)O3)cc1	-45.0	102.8*	·	1.8	103.9*	81.2	-7.5	102.2*
